High-throughput results as filed in PubChem.
The list is not random: actives were taken first. Their share in the collection is about 1.9%.
PG9 Ab binder = binders of HIV-1 gp120 antibody PG9, primary screen, biochemical, TR-FRET; HIV-1 gp120 / PG9 antibody interaction; TR-FRET gp120-PG9 antibody binding; 360,000 tested, 0.43% active; inhibition, % at 6.7 µM; in the data active = inhibition above about 8.5%
SKN-1 inh = suppressors of acrylamide-induced Pgst-4::GFP reporter in worms, primary screen, SKN-1 inhibitor project, whole organism, uHTS, GFP/RFP fluorescence ratio, strain VP596; C. elegans VP596 Pgst-4::GFP/RFP ratio, 24 h; inhibition, % at 21.8 µM; 360,000 tested, 0.49% active;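 active = interference check ratio from 0.5 to 1.5 plus GFP to RFP signal ratio inhibition reaching or exceeding a fixed threshold, cut at about 30% in these data, passing the limit was not always enough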
NR2E3 ag-1 = NR2E3 agonists in two-hybrid cells, primary screen, cell-based, luminescence, CHO-S, Gal4-NCOR/VP16-NR2E3; Photoreceptor-specific nuclear receptor (Homo sapiens), Q9Y5X4; luciferase; 360,000 tested, 0.35% active; inhibition of corepressor binding, % at 3.98 µM;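 active = inhibition above the mean of all tested compounds plus 3 SD, cut at about 70% in these data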;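 note: 0% = DMSO with NR2E3 transfected cells and 100% = cells lacking NR2E3 construct; higher means lower luciferase signal from less NR2E3 corepressor binding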
Target sequence (Q9Y5X4 whole entry, looked up, the tested form may be a part): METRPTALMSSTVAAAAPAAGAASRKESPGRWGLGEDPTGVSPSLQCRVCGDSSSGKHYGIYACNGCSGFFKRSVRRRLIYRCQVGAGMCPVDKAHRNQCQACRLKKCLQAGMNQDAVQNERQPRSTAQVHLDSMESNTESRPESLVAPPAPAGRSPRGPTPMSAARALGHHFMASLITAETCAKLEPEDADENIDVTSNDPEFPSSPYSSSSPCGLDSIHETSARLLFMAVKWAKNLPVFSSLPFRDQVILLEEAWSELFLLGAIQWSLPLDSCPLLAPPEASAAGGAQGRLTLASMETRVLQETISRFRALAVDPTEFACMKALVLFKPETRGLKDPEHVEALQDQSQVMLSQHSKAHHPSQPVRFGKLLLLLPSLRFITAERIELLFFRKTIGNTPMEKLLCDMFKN
NR2E3 ag-2 = inhibitors of NR2E3-RetCOR corepressor binding, primary screen, NR2E3 agonist project, biochemical, TR-FRET, GST-NR2E3, biotin-RetCOR; Photoreceptor-specific nuclear receptor (Homo sapiens), Q9Y5X4; 1536-well; inhibition of corepressor binding, % at 4.78 µM; 320,000 tested, 0.12% active; AID 2300, 2010;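 active = percent inhibition above the cutoff of mean plus 3 SD of all tested compounds, set per screening campaign, cut at about 20% in these data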;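 note: 0% = DMSO wells and 100% = biotin wells as full block of FRET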
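System: GST-tagged NR2E3 plus biotinylated RetCOR corepressor; Buffer or medium: pH 7.5 Tris-based buffer; Probe or stimulus: RetCOR corepressor, biotinylated, 7 nM; Doses: compound at 4.8 µM, single dose; Schedule: 5 h incubation at 4 °C; Technique: time-resolved FRET; Evaluation: percent inhibition of TR-FRET ratio; Replication: one well per compound, singlicate testing.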
MT1-MMP act inh = blockers of MT1-MMP proenzyme processing, primary screen, HT1080 RFP-PRO-GFP cells, GFP/RFP fluorescence. Matrix metalloproteinase-14 (Homo sapiens), P50281. GFP/RFP ratio fluorescence, overnight; percent of plate control window, DMSO zero. GFP/RFP ratio change, % at 20 µM. 360,000 tested, 0.061% active;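 active = GFP/RFP ratio change of at least 30% with cell ATP level not reduced by more than half and red fluorescence within 50% of control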
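Assay system: HT1080 RFP-PRO-GFP cells | Dosing: 20 µM single dose, 1% DMSO | Incubation: Cells overnight before dosing, compound overnight, 37 °C, 5% CO2 | Evaluation: GFP/RFP fluorescence ratio | Control set: DMSO-only wells and HT1080 RFP-L50D-GFP cell wells as references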
NR1D1 modulator = modulators of Rev-erb alpha DNA binding, primary screen, biochemical, FITC-DNA, fluorescence polarization, uHTS; Nuclear receptor subfamily 1 group D member 1 (Homo sapiens), P20393; Rev-erbα–FITC-DNA binding, 90 min; activity, % at 10 µM; 370,000 tested, 0.79% active; AID 1259318, 2017;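 active = activity above about 14%, limit read from the data; passing the limit was not always enough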;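 note: 0% = DMSO wells with 35 nM protein and 100% = DMSO wells with 750 nM protein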
* marks the source's active call; other numbers are inactive results; x = not tested or not shown.

SMILES	PG9 Ab binder	SKN-1 inh	NR2E3 ag-1	NR2E3 ag-2	MT1-MMP act inh	NR1D1 modulator
CN(C)S(=O)(=O)NC(c1ccccc1)c1ccccc1	1.7	35.6*	1.7	0.9	-3.8	0.0
c1ccc(N2CCN(c3cnc4ccccc4n3)CC2)cc1	-0.4	47.0*	-155.0	-1.6	-1.2	-1.2
CCOC(=O)N(C)C[C@@H]1OCc2cnnn2CCCC(=O)N([C@H](C)CO)C[C@@H]1C	0.6	3.1	4.3	x	2.4	-5.6
Clc1cccc(/C=N/N2CCN(Cc3ccccc3)CC2)c1	-1.5	44.1*	-7.3	-1.5	10.0	-3.5
C=CCN1C(=O)[C@@H](CC(=O)NCc2ccc(OC)c(OC)c2)[C@]2(C(=O)OC)CCCCC=C12	x	x	x	x	x	6.8
COc1ccccc1NS(=O)(=O)c1cc([N+](=O)[O-])ccc1N/N=C/c1c[nH]c2ccccc12	-0.4	39.9*	2.8	1.5	-74.6	-2.4
O=C(C[C@H]1C[C@H](C(=O)N2CCOCC2)[C@@]2(CCC3CCCC3)c3[nH]c4cc(-c5ccco5)ccc4c3CCN2C1=O)NCCC1=CCCCC1	x	6.0	3.4	x	-10.3	x
CC(C)(C)NC(=O)C(c1cc2ccccc2o1)n1c(=O)c(-c2ccccc2)nc2ccccc21 (stereo not given)	-1.1	-2.0	x	x	-34.2	3.1
Cc1ccc(Nc2nc(-c3cccs3)cs2)nc1	6.6	46.4*	-83.6	0.1	-8.2	-3.3
CCc1ccc(NC(=O)c2cc(-c3ccco3)on2)cc1	1.1	45.2*	-134.8	2.2	-0.5	3.2
O=C(Nc1ccc(-c2nc3ncccc3o2)cc1)c1ccc(Br)o1	41.2*	38.3*	-34.0	-231.6	-16.5	22.4
CCOC(=O)c1ccc(N=Nc2c(C)c(C#N)c(O)[nH]c2=O)cc1	1.8	41.4*	-2.1	1.6	1.0	-31.2
CCn1c(SCC(=O)NN=Cc2cc(OC)ccc2OC)nnc1-c1ccc(OC)cc1	x	x	x	x	x	4.0
Cc1c(C)n(C)c2ccc(C(=O)NCCCN(C)C3CCCCC3)cc12	-3.5	37.8*	-2.4	-2.0	6.6	-4.1
Cc1ccc(CNC(=O)c2[nH]c(C(F)(F)F)nc2-c2ccccc2)cc1	-1.9	-16.1	24.2	x	1.0	0.6
CCC(=O)Nc1ccc(OCc2nc3ccccc3s2)cc1	0.8	-0.2	-167.5	-0.3	-6.7	-3.5
CCOC(=O)c1c(C)[nH]c(O)c1C=Nc1ccc(Cl)cc1	-4.0	31.8	0.3	-0.7	-34.2	x
CCN1CCN(CCCNc2ncnc3nc[nH]c23)CC1	13.7*	1.2	-7.6	1.8	-2.6	6.4
O=C(C[C@H]1C[C@H](C(=O)N2CCOCC2)[C@@]2(CCC3CCCC3)c3[nH]c4cc(-c5ccco5)ccc4c3CCN2C1=O)NCc1ccco1	0.0	35.6*	-45.9	x	-24.1	-3.2
CCCC(=O)NC(c1cccs1)c1cc([N+](=O)[O-])c2cccnc2c1O (stereo not given)	-3.0	5.4	16.5	-1.6	10.8	9.1
O=C(O)CNS(=O)(=O)c1ccc2c(c1)C(=O)c1cc(S(=O)(=O)NCC(=O)O)ccc1-2	-3.3	29.3*	-6.8	x	-1.0	9.1
Cc1ccc(OCCN2CCC2(C)C(=O)NCc2cccc3ccccc23)cc1 (stereo not given)	-0.8	5.9	-27.8	x	1.3	-0.5
O=C(NCCOc1ccc(Cl)cc1)c1ccc2ccccc2n1	0.8	39.4*	-34.0	-4.4	-2.5	1.8
CCOc1ccc(N=Nc2c(=O)[nH]n3c(C)cc(C)nc23)cc1	-16.8	45.0*	4.6	-9.9	17.7	16.2
CCN=c1scc(-c2ccc(F)cc2)n1/N=C/c1ccccn1	-1.1	44.7*	-137.8	5.0	1.0	1.6
O=C(Nc1ccc2c(c1)Cc1ccccc1-2)c1ccco1	0.7	71.9*	-122.0	3.8	9.5	4.6
O=C(Nc1ccc(SC(F)F)cc1)c1ccccc1F	-1.6	41.0*	-81.3	3.4	4.8	2.1
